Reference: ChEMBL document CHEMBL3808372, “Identification of quinones as novel PIM1 kinase inhibitors” (Bioorg Med Chem Lett, 2016)

Columns and labels:
Design in all cases: scale not given: the % may be the effect or the level left
[1] = molecular target: Platelet-derived growth factor receptor alpha (Homo sapiens) (UniProt P16234); experiment: Inhibition of human PDGFRA (575 to 1002 amino acid residues) assessed as enzyme activity at 10 uM by KINOMEScan assay
In short: (§1)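 Commercial KINOMEscan binding panel of 100 kinases, test compound at 10 μM. Results are primary-screen binding interactions expressed as % Ctrl = (test compound signal − positive control signal)/(negative control signal − positive control signal) × 100. Lower % Ctrl means stronger binding.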

[2] = molecular target: Glycogen synthase kinase-3 beta (Homo sapiens) (UniProt P49841); experiment: Inhibition of full length human GSK3B assessed as enzyme activity at 10 uM by KINOMEScan assay
In short: (§2)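 Competition binding screen on a 100-kinase KINOMEscan panel, compound tested at a single 10 μM concentration. Primary binding read-out expressed as % Ctrl = (test compound signal − positive control signal)/(negative control signal − positive control signal) × 100, with lower values meaning stronger binding.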

[3] = molecular target: Protein kinase C epsilon type (Homo sapiens) (UniProt Q02156); experiment: Inhibition of human PRKCE (378 to 737 amino acid residues) assessed as enzyme activity at 10 uM by KINOMEScan assay
In short: (§3)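 Single-concentration competition binding screen (KINOMEscan) across a 100-kinase panel at 10 μM. Primary binding read-out is reported as % of control: (test signal − positive-control signal)/(negative-control signal − positive-control signal) × 100. Lower values indicate stronger binding.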

[4] = molecular target: Tyrosine-protein kinase BTK (Homo sapiens) (UniProt Q06187); experiment: Inhibition of full length human BTK assessed as enzyme activity at 10 uM by KINOMEScan assay; in short: as §1
[5] = molecular target: Activin receptor type-1B (Homo sapiens) (UniProt P36896); experiment: Inhibition of human ACVR1B (187 to 505 amino acid residues) expressed in bacterial system assessed as enzyme activity at 10 uM by KINOMEScan assay; in short: as §2
[6] = molecular target: Fibroblast growth factor receptor 2 (Homo sapiens) (UniProt P21802); experiment: Inhibition of human FGFR2 (457 to 769 amino acid residues) assessed as enzyme activity at 10 uM by KINOMEScan assay expressed in bacterial system assessed as enzyme activity at 10 uM by KINOMEScan assay; in short: as §1
[7] = molecular target: Dual specificity tyrosine-phosphorylation-regulated kinase 1B (Homo sapiens) (UniProt Q9Y463); experiment: Inhibition of full length human DYRK1B expressed in bacterial system assessed as enzyme activity at 10 uM by KINOMEScan assay; in short: as §2
[8] = molecular target: Receptor tyrosine-protein kinase erbB-2 (Homo sapiens) (UniProt P04626); experiment: Inhibition of human ERBB2 (646 to 1225 amino acid residues) assessed as enzyme activity at 10 uM by KINOMEScan assay; in short: as §2
[9] = molecular target: Mitogen-activated protein kinase 9 (Homo sapiens) (UniProt P45984); experiment: Inhibition of full length human JNK2 assessed as enzyme activity at 10 uM by KINOMEScan assay; in short: as §2
[10] = molecular target: Serine/threonine-protein kinase PLK3 (Homo sapiens) (UniProt Q9H4B4); experiment: Inhibition of human PLK3 (42 to 334 amino acid residues) assessed as enzyme activity at 10 uM by KINOMEScan assay; in short: as §3
[11] = molecular target: Mitogen-activated protein kinase kinase kinase 4 (Homo sapiens) (UniProt Q9Y6R4); experiment: Inhibition of human MAP3K4 (1319 to 1608 amino acid residues) expressed in bacterial system assessed as enzyme activity at 10 uM by KINOMEScan assay; in short: as §1
[12] = molecular target: Mitogen-activated protein kinase 11 (Homo sapiens) (UniProt Q15759); experiment: Inhibition of full length human p38-beta expressed in bacterial system assessed as enzyme activity at 10 uM by KINOMEScan assay; in short: as §2
[13] = molecular target: Casein kinase I isoform gamma-2 (Homo sapiens) (UniProt P78368); experiment: Inhibition of full length human CSNK1G2 expressed in bacterial system assessed as enzyme activity at 10 uM by KINOMEScan assay; in short: as §1
[14] = molecular target: MAP/microtubule affinity-regulating kinase 3 (Homo sapiens) (UniProt P27448); experiment: Inhibition of full length human MARK3 expressed in bacterial system assessed as enzyme activity at 10 uM by KINOMEScan assay; in short: as §1
[15] = molecular target: Cyclin-dependent kinase 3 (Homo sapiens) (UniProt Q00526); experiment: Inhibition of full length human CDK3 expressed in bacterial system assessed as enzyme activity at 10 uM by KINOMEScan assay; in short: as §2
[16] = molecular target: Serine/threonine-protein kinase PLK4 (Homo sapiens) (UniProt O00444); experiment: Inhibition of human PLK4 (1 to 273 amino acid residues) assessed as enzyme activity at 10 uM by KINOMEScan assay; in short: as §3
[17] = system: Mast/stem cell growth factor receptor Kit (Homo sapiens), P10721 [V559D,T670I]; experiment: Inhibition of human KIT V559D/T670I mutant (545 to 952 amino acid residues) expressed in bacterial system assessed as enzyme activity at 10 uM by KINOMEScan assay; in short: as §1
[18] = molecular target: Receptor-type tyrosine-protein kinase FLT3 (Homo sapiens) (UniProt P36888); experiment: Inhibition of human FLT3 (646 to 1225 amino acid residues) assessed as enzyme activity at 10 uM by KINOMEScan assay expressed in bacterial system assessed as enzyme activity at 10 uM by KINOMEScan assay; in short: as §2
[19] = molecular target: Phosphatidylinositol 4-phosphate 3-kinase C2 domain-containing subunit beta (Homo sapiens) (UniProt O00750); experiment: Inhibition of human PIK3C2B (1 to 1634 amino acid residues) assessed as enzyme activity at 10 uM by KINOMEScan assay; in short: as §1
[20] = molecular target: Fibroblast growth factor receptor 3 (Homo sapiens) (UniProt P22607); experiment: Inhibition of human FGFR3 (442 to 771 amino acid residues) assessed as enzyme activity at 10 uM by KINOMEScan assay expressed in bacterial system assessed as enzyme activity at 10 uM by KINOMEScan assay; in short: as §2
[21] = molecular target: NUAK family SNF1-like kinase 2 (Homo sapiens) (UniProt Q9H093); experiment: Inhibition of human SNARK (22 to 333 amino acid residues) assessed as enzyme activity at 10 uM by KINOMEScan assay; in short: as §3
[22] = molecular target: Platelet-derived growth factor receptor beta (Homo sapiens) (UniProt P09619); experiment: Inhibition of human PDGFRB (582 to 1009 amino acid residues) expressed in bacterial system assessed as enzyme activity at 10 uM by KINOMEScan assay; in short: as §1
[23] = molecular target: Focal adhesion kinase 1 (Homo sapiens) (UniProt Q05397); experiment: Inhibition of human FAK (402 to 696 amino acid residues) assessed as enzyme activity at 10 uM by KINOMEScan assay expressed in bacterial system assessed as enzyme activity at 10 uM by KINOMEScan assay; in short: as §2
[24] = molecular target: Cyclin-dependent kinase 2 (Homo sapiens) (UniProt P24941); experiment: Inhibition of full length human CDK2 expressed in bacterial system assessed as enzyme activity at 10 uM by KINOMEScan assay; in short: as §2
[25] = molecular target: Non-receptor tyrosine-protein kinase TYK2 (Homo sapiens) (UniProt P29597); experiment: Inhibition of human TYK2 JH1 catalytic domain (877 to 1187 amino acid residues) assessed as enzyme activity at 10 uM by KINOMEScan assay; in short: as §3
Non-receptor tyrosine-protein kinase TYK2 (Homo sapiens), sequence (P29597 whole entry, the tested form may be a part): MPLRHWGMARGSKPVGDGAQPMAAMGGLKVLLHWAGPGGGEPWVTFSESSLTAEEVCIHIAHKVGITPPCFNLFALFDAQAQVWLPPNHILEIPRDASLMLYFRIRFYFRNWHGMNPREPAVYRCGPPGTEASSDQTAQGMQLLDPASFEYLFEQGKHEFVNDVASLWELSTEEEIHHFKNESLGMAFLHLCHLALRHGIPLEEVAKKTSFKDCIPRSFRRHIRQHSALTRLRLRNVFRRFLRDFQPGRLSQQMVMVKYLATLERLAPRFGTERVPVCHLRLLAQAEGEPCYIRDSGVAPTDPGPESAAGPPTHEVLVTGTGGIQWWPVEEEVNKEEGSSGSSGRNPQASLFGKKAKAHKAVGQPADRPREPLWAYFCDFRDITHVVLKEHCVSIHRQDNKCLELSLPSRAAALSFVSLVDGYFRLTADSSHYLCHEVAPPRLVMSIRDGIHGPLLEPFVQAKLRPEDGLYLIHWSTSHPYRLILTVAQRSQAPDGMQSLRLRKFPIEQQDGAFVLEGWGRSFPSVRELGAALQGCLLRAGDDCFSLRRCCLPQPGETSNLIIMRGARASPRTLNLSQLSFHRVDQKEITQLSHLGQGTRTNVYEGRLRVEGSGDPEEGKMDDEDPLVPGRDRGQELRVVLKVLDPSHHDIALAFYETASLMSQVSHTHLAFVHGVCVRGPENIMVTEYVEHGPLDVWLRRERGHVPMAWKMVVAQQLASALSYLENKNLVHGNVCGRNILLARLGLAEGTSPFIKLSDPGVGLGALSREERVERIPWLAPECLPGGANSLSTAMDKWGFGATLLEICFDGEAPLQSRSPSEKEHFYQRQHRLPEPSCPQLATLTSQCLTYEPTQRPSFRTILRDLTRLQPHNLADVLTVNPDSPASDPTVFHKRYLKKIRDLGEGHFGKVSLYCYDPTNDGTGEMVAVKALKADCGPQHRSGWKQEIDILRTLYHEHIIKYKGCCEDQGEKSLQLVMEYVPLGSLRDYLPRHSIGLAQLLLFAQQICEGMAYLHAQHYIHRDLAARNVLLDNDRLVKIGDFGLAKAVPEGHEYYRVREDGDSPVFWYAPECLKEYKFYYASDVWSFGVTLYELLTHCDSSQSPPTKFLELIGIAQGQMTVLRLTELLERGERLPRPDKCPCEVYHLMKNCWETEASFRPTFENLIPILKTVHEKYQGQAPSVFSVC

Mitogen-activated protein kinase 9 (Homo sapiens), sequence (P45984 whole entry, looked up, the tested form may be a part): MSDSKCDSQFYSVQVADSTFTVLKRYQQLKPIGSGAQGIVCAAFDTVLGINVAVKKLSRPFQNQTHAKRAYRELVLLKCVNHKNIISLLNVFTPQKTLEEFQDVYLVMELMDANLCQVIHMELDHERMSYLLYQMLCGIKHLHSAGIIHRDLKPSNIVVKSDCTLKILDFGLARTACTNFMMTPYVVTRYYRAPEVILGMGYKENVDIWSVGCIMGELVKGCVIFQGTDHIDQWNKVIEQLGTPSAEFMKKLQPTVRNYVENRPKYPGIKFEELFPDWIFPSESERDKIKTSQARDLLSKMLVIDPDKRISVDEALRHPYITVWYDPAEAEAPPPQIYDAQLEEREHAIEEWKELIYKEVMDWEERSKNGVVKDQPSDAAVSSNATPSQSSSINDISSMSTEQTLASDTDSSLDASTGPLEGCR
Receptor-type tyrosine-protein kinase FLT3 (Homo sapiens), sequence (P36888 whole entry, the tested form may be a part): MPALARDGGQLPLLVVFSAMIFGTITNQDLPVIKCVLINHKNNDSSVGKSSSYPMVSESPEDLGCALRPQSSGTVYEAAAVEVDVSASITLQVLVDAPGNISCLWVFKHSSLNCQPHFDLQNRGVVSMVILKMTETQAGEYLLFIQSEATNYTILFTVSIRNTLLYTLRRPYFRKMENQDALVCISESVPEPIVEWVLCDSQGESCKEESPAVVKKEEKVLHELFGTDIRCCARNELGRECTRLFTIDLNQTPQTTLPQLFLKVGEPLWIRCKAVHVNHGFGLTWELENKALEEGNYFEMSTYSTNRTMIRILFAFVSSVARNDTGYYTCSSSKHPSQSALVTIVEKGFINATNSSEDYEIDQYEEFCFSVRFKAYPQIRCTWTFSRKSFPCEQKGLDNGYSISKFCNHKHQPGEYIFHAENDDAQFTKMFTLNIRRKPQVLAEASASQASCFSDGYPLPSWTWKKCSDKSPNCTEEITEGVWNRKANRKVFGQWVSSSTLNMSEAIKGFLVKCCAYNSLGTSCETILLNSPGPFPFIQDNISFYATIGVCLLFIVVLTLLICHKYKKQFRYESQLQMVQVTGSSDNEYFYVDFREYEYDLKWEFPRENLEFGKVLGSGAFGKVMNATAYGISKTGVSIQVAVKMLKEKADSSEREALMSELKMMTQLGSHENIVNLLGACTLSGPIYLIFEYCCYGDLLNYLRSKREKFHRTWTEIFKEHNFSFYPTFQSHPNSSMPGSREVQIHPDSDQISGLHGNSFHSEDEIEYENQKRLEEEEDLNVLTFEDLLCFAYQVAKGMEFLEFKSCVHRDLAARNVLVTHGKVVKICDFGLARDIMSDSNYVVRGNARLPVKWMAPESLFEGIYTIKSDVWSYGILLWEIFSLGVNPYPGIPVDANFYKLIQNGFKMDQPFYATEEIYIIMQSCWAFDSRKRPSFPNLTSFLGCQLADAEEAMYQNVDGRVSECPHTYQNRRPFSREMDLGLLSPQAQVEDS
Mast/stem cell growth factor receptor Kit (Homo sapiens), P10721 [V559D,T670I], sequence (P10721 whole entry V559D/T670I, the tested form may be a part): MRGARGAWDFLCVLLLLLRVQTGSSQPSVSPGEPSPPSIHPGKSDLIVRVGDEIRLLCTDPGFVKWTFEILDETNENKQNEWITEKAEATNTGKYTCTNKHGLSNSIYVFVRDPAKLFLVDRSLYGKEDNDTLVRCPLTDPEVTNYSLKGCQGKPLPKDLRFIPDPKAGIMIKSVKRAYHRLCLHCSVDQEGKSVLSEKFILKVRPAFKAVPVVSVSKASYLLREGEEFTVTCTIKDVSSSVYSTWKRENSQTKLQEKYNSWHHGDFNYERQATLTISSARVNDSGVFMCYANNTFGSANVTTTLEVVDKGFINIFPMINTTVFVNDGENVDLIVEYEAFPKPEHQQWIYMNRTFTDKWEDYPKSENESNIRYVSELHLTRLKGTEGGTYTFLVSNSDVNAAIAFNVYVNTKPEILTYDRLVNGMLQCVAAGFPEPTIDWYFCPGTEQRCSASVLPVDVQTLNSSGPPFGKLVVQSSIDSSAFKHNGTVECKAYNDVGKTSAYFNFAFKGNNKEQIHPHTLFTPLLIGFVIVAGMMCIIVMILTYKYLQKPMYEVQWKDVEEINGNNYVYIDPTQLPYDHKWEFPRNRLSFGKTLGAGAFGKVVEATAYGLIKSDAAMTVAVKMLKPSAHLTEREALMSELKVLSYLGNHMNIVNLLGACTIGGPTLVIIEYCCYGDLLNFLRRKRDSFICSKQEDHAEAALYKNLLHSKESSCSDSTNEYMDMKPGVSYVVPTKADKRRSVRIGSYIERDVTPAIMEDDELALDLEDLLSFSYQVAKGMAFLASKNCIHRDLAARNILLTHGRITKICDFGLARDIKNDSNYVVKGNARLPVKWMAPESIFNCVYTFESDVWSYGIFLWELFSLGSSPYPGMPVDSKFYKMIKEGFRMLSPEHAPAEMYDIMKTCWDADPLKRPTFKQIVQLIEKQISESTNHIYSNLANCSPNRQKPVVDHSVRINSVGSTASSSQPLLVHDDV
Focal adhesion kinase 1 (Homo sapiens), sequence (Q05397 2-1052 limits assumed): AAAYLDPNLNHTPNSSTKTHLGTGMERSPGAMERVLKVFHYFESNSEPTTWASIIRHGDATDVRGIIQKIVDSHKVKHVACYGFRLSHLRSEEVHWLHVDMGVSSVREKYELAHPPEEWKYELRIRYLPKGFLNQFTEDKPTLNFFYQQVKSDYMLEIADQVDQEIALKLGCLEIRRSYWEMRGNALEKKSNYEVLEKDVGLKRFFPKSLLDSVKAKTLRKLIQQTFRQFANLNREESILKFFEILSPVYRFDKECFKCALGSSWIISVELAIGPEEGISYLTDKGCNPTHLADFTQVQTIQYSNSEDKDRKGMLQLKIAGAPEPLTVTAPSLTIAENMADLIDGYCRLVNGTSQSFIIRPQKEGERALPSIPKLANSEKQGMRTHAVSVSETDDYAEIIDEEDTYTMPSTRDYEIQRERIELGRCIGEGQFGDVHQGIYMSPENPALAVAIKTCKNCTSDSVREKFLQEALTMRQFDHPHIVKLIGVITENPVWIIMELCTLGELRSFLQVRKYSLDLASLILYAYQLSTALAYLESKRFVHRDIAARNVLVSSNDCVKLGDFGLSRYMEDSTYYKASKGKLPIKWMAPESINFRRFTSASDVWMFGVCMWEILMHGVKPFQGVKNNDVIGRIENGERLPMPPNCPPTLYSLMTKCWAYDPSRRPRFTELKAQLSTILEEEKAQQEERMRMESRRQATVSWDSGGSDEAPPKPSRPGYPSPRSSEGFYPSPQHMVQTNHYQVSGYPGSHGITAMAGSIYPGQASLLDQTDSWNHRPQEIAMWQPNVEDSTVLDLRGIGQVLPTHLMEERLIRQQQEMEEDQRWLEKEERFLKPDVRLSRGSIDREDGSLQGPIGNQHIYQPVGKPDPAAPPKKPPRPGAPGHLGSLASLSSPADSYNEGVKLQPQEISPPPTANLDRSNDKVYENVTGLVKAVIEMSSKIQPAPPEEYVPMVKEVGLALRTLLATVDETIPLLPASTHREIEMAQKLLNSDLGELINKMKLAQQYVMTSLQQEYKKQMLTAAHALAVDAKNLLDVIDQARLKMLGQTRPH
Glycogen synthase kinase-3 beta (Homo sapiens), sequence (P49841 whole entry, looked up): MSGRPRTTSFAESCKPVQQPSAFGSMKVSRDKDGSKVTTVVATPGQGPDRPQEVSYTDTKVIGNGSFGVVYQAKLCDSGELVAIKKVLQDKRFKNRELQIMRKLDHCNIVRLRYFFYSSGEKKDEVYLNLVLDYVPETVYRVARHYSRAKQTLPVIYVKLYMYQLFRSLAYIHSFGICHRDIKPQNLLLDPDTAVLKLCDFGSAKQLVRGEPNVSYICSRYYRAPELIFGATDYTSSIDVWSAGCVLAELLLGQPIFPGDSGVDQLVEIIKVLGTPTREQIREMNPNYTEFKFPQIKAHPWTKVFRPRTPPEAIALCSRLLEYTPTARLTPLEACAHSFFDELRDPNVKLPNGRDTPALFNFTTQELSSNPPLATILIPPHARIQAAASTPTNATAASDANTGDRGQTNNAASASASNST

For O=C1C2=C(C(=O)c3c(O)ccc(O)c31)[C@@H](O)[C@@H](O)[C@@H](O)C2, which Activity [1] is on record?
The Activity was 100%.

What about the Activity [2] of the same molecule?
Its Activity is 85%.

What about the Activity [3] of the same molecule?
The Activity was 92%.

What about the Activity [4] of the same molecule?
Its Activity is 100%.

And the Activity [5]?
The Activity was 90%.

And the Activity [6]?
Its Activity is 100%.

What about the Activity [7] of the same molecule?
The Activity was 53%.

What about the Activity [8] of the same molecule?
The Activity was 93%.

What about the Activity [9] of the same molecule?
Its Activity is 84%.

And the Activity [10]?
The Activity was 54%.

What about the Activity [11] of the same molecule?
Its Activity is 100%.

What about the Activity [12] of the same molecule?
The Activity was 92%.

And the Activity [13]?
Its Activity is 100%.

What about the Activity [14] of the same molecule?
Its Activity is 100%.

And the Activity [15]?
Its Activity is 88%.

And the Activity [16]?
Its Activity is 89%.

And the Activity [17]?
The Activity was 86%.

What about the Activity [18] of the same molecule?
Its Activity is 84%.

What about the Activity [19] of the same molecule?
The Activity was 100%.

And the Activity [20]?
Its Activity is 93%.

What about the Activity [21] of the same molecule?
Its Activity is 90%.

What about the Activity [22] of the same molecule?
Its Activity is 100%.

And the Activity [23]?
Its Activity is 95%.

What about the Activity [24] of the same molecule?
Its Activity is 92%.

What about the Activity [25] of the same molecule?
The Activity was 57%.
